TDP2 absorb – TDP2 (human) inhibition, absorbance primary screen | recombinant TDP2, T5PNP hydrolysis, p-nitrophenol absorbance 415 nm | inhibition, % at 12.8 µM | 370,000 compounds, 0.34% hits;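 active = inhibition above the mean of all tested compounds plus 3 SD, set per campaign, cut at about 25% in these data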
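Material: recombinant human TDP2; quantity: TDP2 enzyme at 120 nM final; medium: Tris-HCl pH 7.5 with MgCl2; compound: single concentration, 12.8 µM nominal, with 1% DMSO; incubation: 2 h enzyme incubation at 37 °C; signal: epi absorbance; measure: percent inhibition; benchmarks: high control without enzyme, low control DMSO plus TDP2; repeats: singlicate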
PRMT1 inh – inhibitors of human PRMT1; Q99873; recombinant PRMT1, activity-based probe fluorescence polarization; inhibition, % at 2.79 µM; 370,000 compounds, 1.3% hits; AID 652257;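 active = inhibition above about 21% made by adding two undisclosed values, limit read from the data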
MBD2 inh – blocks human MBD2 binding to methylated DNA; Q9UBB5; TR-FRET, MBD2 binding to methylated oligonucleotide; inhibition, % at 4.4 µM; 370,000 compounds, 0.31% hits; in the data active = inhibition above about 13%
LEDGF integ inh – blocks HIV-1 LEDGF/p75-dependent DNA integration; TR-FRET IN-LEDGF/p75 DNA integration, Eu/Cy5; inhibition, % at 3.7 µM; 370,000 compounds, 0.64% hits; AID 743269;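 active = inhibition above the screen-wide mean plus 3 SD, cut at about 13% in these data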;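 also: signal is the Cy5 over europium emission ratio at 671 and 618 nm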
SIAE primary – human SIAE inhibition, primary screen | inhibition, % at 9.66 µM | AID 1053197 | 370,000 compounds, 0.69% hits | SIAE FP-Rh probe binding, fluorescence polarization;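 active = inhibition above a cutoff: mean of compounds within the control limits plus 3 SD of those, cut at about 17% in these data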
Target sequence (Q9HAT2 whole entry, looked up): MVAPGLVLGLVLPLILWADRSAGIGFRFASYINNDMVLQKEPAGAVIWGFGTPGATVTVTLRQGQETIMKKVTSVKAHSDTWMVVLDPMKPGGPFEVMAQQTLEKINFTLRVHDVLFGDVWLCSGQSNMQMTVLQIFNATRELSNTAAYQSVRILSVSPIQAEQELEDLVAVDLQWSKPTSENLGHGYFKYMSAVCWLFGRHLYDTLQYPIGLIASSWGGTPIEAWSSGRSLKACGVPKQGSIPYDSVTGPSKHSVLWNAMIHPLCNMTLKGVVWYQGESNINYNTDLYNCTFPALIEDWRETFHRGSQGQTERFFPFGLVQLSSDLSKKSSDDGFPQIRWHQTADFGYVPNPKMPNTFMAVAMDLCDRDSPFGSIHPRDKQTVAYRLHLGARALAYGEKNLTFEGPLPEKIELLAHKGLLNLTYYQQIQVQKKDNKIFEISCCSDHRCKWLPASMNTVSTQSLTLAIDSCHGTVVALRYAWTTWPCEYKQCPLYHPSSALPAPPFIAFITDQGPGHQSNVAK
UHRF1 binding – blocks human UHRF1 binding to methylated DNA; inhibition, % at 4.4 µM; 370,000 compounds, 0.75% hits; Q96T88; AID 687016; UHRF1 binding to methylated oligo, TR-FRET; in the data active = inhibition above about 21%;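 also: UHRF1 SRA domain binding a hemimethylated CpG hairpin DNA probe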
Numbers stand for hits; - = inactive. A selection: hits, their analogues and other compounds. The true share with any hit is near 3.3%.

SMILES | TDP2 absorb | PRMT1 inh | MBD2 inh | LEDGF integ inh | SIAE primary | UHRF1 binding
Cc1ccc(S(=O)(=O)N(C)C[C@H]2Oc3cc(C#CC4CCCC4)ccc3S(=O)(=O)N([C@H](C)CO)C[C@H]2C)cc1 | - | - | - | - | - | 22
CCCN(CC1CC1)C(=O)c1ccc(CNC(=O)c2cccc(Br)c2)cc1 | - | - | - | - | - | -
Cc1ccc(S(=O)(=O)N2CCC(C(=O)N[C@H](C(=O)N3CCN(C)CC3)C(C)C)CC2)cc1 | - | - | - | - | - | 21.6
Cc1ccc(S(=O)(=O)NN2C(=O)/C(=C/c3ccc(C(=O)O)cc3)SC2=S)cc1 | - | 22 | - | - | - | -
COC(=O)[C@]12C[C@H](CC(=O)NCCc3ccccc3OC)C(=O)N(Cc3ccc(Cl)cc3Cl)C1=C[C@H](C1CCCC1)O[C@@H]2C | - | - | - | - | - | -
COc1ccc(-c2cc(-c3nnc(SCc4cccc5ccccc45)n3N)[nH]n2)cc1 | - | - | - | - | - | -
O=C(CSc1nnc(-c2cccnc2)n1-c1ccc(Cl)cc1)Nc1ccc(S(=O)(=O)Nc2nccs2)cc1 | - | - | - | - | - | -
COc1ccc(C(=O)N[C@H]2CC[C@@]34CCCN3C(=O)CCC[C@H]4[C@H]2C)cc1 | - | - | - | - | - | -
Cc1ccc(S(=O)(=O)Nc2cncnc2NS(=O)(=O)c2ccc(C)cc2)cc1 | - | - | - | - | - | 42.4
CN1CCCN(S(=O)(=O)c2ccc3c(c2)n(C)c(=O)c(=O)n3C)CC1 | - | - | - | - | - | -
Cc1ccc(NC(=O)/C(=C\c2ccc([N+](=O)[O-])cc2)NC(=O)c2ccccc2)cc1 | - | - | - | - | - | -
COc1ccc(NC(=S)NNc2ccc(C(=O)O)cc2)cc1 | - | 21 | - | - | - | -
Nc1[nH]c(C(=O)c2ccccc2)c(-c2ccc3c(c2)OCO3)c1C(=O)NCCc1c[nH]c2ccccc12 | - | - | - | - | - | -
Cc1cc(C)cc(CC(=O)N2CCC2(C)C(=O)NS(=O)(=O)c2ccccc2)c1 (stereo not given) | - | - | - | - | - | -
N#CC(C#SN)=C1CCCCC1 | - | 24.5 | - | - | - | -
Cc1cc(N2CCN(C(=O)OC(C)(C)C)C[C@H]2C)ccc1N1CCN(Cc2ccccc2)[C@@H](C)C1 | - | - | - | - | - | -
COc1cccc(C#Cc2ccc3c(c2)O[C@@H](CN(C)C(=O)c2ccccn2)[C@@H](C)CN([C@H](C)CO)S3(=O)=O)c1 | - | - | - | - | - | 22
N/C(=N\OC(=O)Cc1cccs1)c1ccccc1 | - | - | - | - | - | 21
COc1ccc(Cc2nnc(NC(=O)C(C)C)s2)cc1 | - | - | - | - | - | 30.4
Nc1c2c(nc3ccc(Br)cc13)N(c1ccccc1)CC2 | - | 23.4 | - | - | - | -
C[N+]1=C(N)N[C@@]2(C=C3CCCCC3n3c(=O)n(-c4ccccc4)c(=O)n32)C1 (stereo not given in full) | - | - | - | - | - | -
COC(=O)[C@@]12CCCCC=C1N(CCc1ccc(Cl)cc1)C(=O)[C@H]2CC(=O)NCCC(C)C | - | - | - | - | - | -
O=C1CNC(=O)/C(=C/c2ccco2)N1 | - | 23 | - | - | - | -
Cc1cnc(NC(=O)CSc2nnc(COc3ccccc3)o2)s1 | - | 24 | - | - | - | -
COc1ccc(N2CC(C(=O)N/N=C/c3ccc(C)cc3)CC2=O)cc1 (stereo not given) | - | - | - | - | - | 23.9
SMILES | TDP2 absorb | PRMT1 inh | MBD2 inh | LEDGF integ inh | SIAE primary | UHRF1 binding
COc1cccc(NC(=O)C2CCCN2C(=O)Nc2cccc(F)c2)c1 (stereo not given) | - | - | - | - | - | 63
CN1C(=O)C[C@@](C#N)(C(=O)N2CCOCC2)[C@H]1c1ccccc1 | - | - | - | - | - | -
CC1=NN(c2ccccc2C)C(=O)C1 | 50.7 | - | - | - | - | -
Nc1nc(N)c2cc(Sc3ccc4ccccc4c3)ccc2n1 | - | - | - | - | 29 | -
COc1ccc(-c2ccc(C(=O)NCC3CC3)c3occc23)c(C)c1 | - | - | - | - | - | -
COC(=O)[C@]12C[C@H](CC(=O)NCCc3ccccc3OC)C(=O)N(Cc3cccc4ccccc34)C1=C[C@H](C(C)C)O[C@@H]2C1CC1 | - | - | - | - | - | -
Cc1ccccc1N1CC(=O)N(c2ccccc2C)CC1=O | - | - | - | - | - | -
CC1NC(=O)NC1CCCCCC(=O)NCCc1ccccc1 (stereo not given) | - | - | - | 78 | - | -
Cc1ccc(S(=O)(=O)NCC(=O)OCC(=O)Nc2cccc(S(=O)(=O)N3CCOCC3)c2)cc1 | - | - | - | 26.9 | - | -
O=C1C[C@@H](c2ccccc2)N=C2N(Cc3ccc4c(c3)OCO4)C/C(=C/c3ccccc3)N12 | - | - | - | - | - | -
Cc1ccc(-c2nnc3ccc(SCC(=O)NCc4ccco4)nn23)cc1 | - | - | - | - | - | 21.7
O=C(O)c1cn(-c2ccc(F)cc2)c2cc(Cl)c(F)cc2c1=O | - | - | - | - | - | 28
CN(Cc1ccccc1)S(=O)(=O)c1cccc(C(=O)OCc2ccccc2Cl)c1 | - | - | - | - | - | -
COc1cccc(Nc2ccc(N3CCCCC3)cc2)c1OC | - | 24 | - | - | - | -
COC(=O)C1CN(CC(C)C)CCS(=O)(=O)N1Cc1cccc(Cl)c1 (stereo not given) | - | - | - | - | - | -
CN(C)C(=O)c1cc2c(c(-c3cccc(-c4ccccc4F)c3)n1)[C@@H](CCO)N(S(C)(=O)=O)C2 | - | - | - | - | - | 92
Cc1cccc(NC2=C/C(=N/S(=O)(=O)c3cccs3)c3ccccc3C2=O)c1 | - | - | - | - | - | -
O=C(CSC1=NS(=O)(=O)c2ccccc21)Nc1ccccc1 | - | 63 | - | - | - | -
COc1cccc(CN(C)C(=O)c2cccnc2SC)c1OC | - | - | - | - | - | 26
O=C(CCS(=O)(=O)c1cc2c(cc1Br)CCN2C(=O)C1CC1)N1CCN(c2ccccn2)CC1 | - | - | - | - | - | -
CCc1ccccc1NC(=S)N1CCN(c2ccccc2F)CC1 | - | - | - | - | - | -
CCCCOCC1CN(CCCC)S(=O)(=O)c2c(cccc2N2CCCC2)O1 (stereo not given) | - | - | - | - | - | -
CCN1CCN(c2nc3c(C)cccn3c(=O)c2/C=C(\C#N)C(=O)NCCOC)CC1 | - | 23 | - | - | - | -
CCn1c2ccccc2c2nnc(SCc3ccc(C(=O)OC)o3)nc21 | - | 24 | - | - | - | -

Assay outcomes: PubChem, The Scripps Research Institute Molecular Screening Center
